Published values collected from several papers.
Protocols differ between the studies behind these lines. pIC50: −log10 of the molar value.

Compound | tested on | assay | conditions | measurement | result
O=c1cc(CSc2ccc(N=Cc3ccccc3)cc2)occ1O |  | ABTS scavenging, absorbance |  | pIC50 | 7.40
CC[C@H](C)[C@H](NC(=O)[C@H](CCCCN)NC(=O)[C@H](CCCCN)NC(=O)[C@H](CCCCN)NC(=O)[C@H](CC(C)C)NC(=O)[C@H](CCCNC(=N)N)NC(=O)[C@H](CCCCN)NC(=O)[C@@H](N)CC(C)C)C(=O)N[C@@H](CCCCN)C(=O)N[C@@H](CCCCN)C(=O)N[C@@H](CC(C)C)C(=O)N[C@@H](CC(C)C)C(=O)N[C@@H](CCCCN)C(N)=O | A549 | cell growth or viability, MTT | 24 h | pIC50 | 3.79
O=C(Nc1ccc(Cl)cc1)Nc1cccc(-c2cn(Cc3ccc(Br)cc3)nn2)c1 | A549 | cell growth or viability, CCK-8 | 50 µM, 72 h | viability | 123%
COc1ccccc1C=Nc1ccc(SCc2cc(=O)c(O)co2)cc1 |  | ABTS scavenging, absorbance |  | pIC50 | 4.67
c1ccc(Oc2ccc(Nc3c4c(nc5ccccc35)CCC4)cc2)cc1 | Leishmania donovani | parasite growth | 33.33 µM, promastigote | inhibition | 91%
CC(C)C[C@H](NC(=O)[C@H](CCCCN)NC(=O)[C@H](CC(C)C)NC(=O)[C@H](Cc1ccccc1)NC(=O)[C@H](CC(C)C)NC(=O)[C@H](CCCCN)NC(=O)[C@H](CCCCN)NC(=O)[C@H](CC(C)C)NC(=O)[C@H](CC(C)C)NC(=O)[C@H](CCCCN)NC(=O)[C@@H](N)CCCNC(=N)N)C(=O)N[C@@H](CCCCN)C(=O)N[C@@H](CCCCN)C(N)=O | A549 | cell growth or viability, MTT | 24 h | pIC50 | 3.79
Cc1cc(=O)oc2cc(OCCCC[Se]C#N)ccc12 | A549 | cell growth or viability, SRB |  | GI50 | 0.78 µM
CC(C)(C)c1cccc(C=Nc2ccc(SCc3cc(=O)c(O)co3)cc2)c1 |  | ABTS scavenging, absorbance |  | pIC50 | 4.82
N.N.[Cl][Pt][Cl] | WSU-NHL | cell growth or viability, ATP luminescence | 10 µM, 72 h | inhibition | 100%
O=c1cc(CSc2ccc(N=Cc3ccccc3F)cc2)occ1O |  | ABTS scavenging, absorbance |  | pIC50 | 7.52
CCOc1ccc(Nc2c3c(nc4ccccc24)CCC3)cc1 | Leishmania donovani | parasite growth | 8 µM, intracellular, amastigote | inhibition | 69%
N#C[Se]CCCCOc1ccc2c(-c3ccccc3)cc(=O)oc2c1 | A549 | cell growth or viability, SRB |  | GI50 | 29 µM
CC[C@H](C)[C@H](NC(=O)[C@H](CCCCN)NC(=O)[C@H](CCCNC(=N)N)NC(=O)[C@H](Cc1ccccc1)NC(=O)[C@H](CCCNC(=N)N)NC(=O)[C@H](CCCNC(=N)N)NC(=O)[C@H](CCCNC(=N)N)NC(=O)[C@H](Cc1ccccc1)NC(=O)[C@H](CCCCN)NC(=O)[C@H](CCCNC(=N)N)NC(=O)[C@H](CC(C)C)NC(=O)[C@@H](N)CCCNC(=N)N)C(=O)NCC(N)=O | A549 | cell growth or viability, MTT | 24 h | pIC50 | < 3.30
